Experimental data taken from the M2OR odorant receptor database.

What was measured:
Settings in all cases: stereoisomer not certain
[1] = molecular target: T1, OR10A3 (Homo sapiens) (UniProt P58181)
T1 sequence (whole entry): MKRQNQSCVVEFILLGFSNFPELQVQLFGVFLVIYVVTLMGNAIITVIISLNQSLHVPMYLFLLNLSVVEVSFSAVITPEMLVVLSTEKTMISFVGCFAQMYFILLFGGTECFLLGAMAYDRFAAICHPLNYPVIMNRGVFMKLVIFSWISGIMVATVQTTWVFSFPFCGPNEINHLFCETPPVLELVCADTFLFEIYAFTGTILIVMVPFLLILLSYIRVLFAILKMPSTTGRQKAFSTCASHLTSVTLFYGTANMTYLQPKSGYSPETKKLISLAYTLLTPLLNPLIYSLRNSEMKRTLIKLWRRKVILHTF
In short: (§1)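 Transient luciferase assays in mammalian cell lines were common, though methods varied by source. The values come from published papers and their supplementary material, with extra details from the original authors when needed. Responsive refers to a measured signal the original authors judged statistically different from baseline, and non-responsive (inactive) to the remainder.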

[2] = molecular target: T2, OR10A4 (Homo sapiens) (UniProt Q9H209)
T2 sequence (whole entry): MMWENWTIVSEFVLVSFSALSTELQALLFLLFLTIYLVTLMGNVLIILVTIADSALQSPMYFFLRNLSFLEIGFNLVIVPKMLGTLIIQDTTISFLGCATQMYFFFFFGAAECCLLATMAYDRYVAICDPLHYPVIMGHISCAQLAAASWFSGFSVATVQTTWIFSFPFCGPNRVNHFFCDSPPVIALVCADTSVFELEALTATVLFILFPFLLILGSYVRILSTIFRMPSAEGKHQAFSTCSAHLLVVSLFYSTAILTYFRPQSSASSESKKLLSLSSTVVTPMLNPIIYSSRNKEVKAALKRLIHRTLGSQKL
In short: as §1

[3] = molecular target: T3, OR10A5 (Homo sapiens) (UniProt Q9H207)
T3 sequence (whole entry): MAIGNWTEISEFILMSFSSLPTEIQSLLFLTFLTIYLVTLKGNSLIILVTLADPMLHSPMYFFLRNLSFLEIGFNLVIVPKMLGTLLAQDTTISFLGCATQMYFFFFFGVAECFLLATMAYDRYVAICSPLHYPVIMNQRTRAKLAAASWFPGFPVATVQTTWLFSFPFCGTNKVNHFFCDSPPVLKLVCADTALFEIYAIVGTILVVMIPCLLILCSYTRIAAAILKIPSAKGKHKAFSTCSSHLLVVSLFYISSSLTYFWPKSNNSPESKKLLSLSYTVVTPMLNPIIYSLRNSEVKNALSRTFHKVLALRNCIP
In short: as §1

[4] = molecular target: T4, OR10A6 (Homo sapiens) (UniProt Q8NH74)
T4 sequence (whole entry): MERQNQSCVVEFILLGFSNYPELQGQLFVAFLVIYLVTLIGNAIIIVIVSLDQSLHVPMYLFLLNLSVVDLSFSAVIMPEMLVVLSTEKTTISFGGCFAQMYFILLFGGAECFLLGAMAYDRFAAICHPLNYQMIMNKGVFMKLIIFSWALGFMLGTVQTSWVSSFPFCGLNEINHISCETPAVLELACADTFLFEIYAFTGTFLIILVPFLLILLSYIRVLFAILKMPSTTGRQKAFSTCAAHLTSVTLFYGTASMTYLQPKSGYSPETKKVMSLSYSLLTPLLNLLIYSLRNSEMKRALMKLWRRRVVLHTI
In short: as §1

[5] = molecular target: T5, OR10A7 (Homo sapiens) (UniProt Q8NGE5)
T5 sequence (whole entry): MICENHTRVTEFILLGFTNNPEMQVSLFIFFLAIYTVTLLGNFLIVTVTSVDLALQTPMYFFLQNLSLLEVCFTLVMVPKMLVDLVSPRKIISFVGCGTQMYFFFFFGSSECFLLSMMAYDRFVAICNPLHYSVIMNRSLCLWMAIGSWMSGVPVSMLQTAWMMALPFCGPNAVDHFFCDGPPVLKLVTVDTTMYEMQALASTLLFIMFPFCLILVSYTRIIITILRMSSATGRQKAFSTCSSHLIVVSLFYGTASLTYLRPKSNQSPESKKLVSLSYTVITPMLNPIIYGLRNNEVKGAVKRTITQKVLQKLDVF
In short: as §1

[6] = molecular target: T6, OR10AD1 (Homo sapiens) (UniProt Q8NGE0)
T6 sequence (whole entry): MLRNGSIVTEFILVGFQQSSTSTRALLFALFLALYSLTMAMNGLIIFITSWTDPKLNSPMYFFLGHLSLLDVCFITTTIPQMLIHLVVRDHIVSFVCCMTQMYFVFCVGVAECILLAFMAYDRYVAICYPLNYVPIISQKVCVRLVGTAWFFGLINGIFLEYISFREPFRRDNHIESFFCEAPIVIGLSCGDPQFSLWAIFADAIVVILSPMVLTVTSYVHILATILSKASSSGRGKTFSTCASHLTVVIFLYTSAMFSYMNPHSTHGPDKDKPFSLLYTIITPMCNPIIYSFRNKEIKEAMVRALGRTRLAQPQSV
In short: as §1

[7] = molecular target: T7, OR10AG1 (Homo sapiens) (UniProt Q8NH19)
T7 sequence (whole entry): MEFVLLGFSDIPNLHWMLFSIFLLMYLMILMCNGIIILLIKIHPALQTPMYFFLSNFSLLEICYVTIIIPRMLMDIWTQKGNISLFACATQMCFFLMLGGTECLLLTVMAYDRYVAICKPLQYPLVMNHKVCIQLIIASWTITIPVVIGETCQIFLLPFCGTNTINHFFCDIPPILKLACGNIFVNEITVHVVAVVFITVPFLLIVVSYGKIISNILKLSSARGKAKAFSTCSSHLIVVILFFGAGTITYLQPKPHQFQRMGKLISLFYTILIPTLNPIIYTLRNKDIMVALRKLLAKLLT
In short: as §1

[8] = molecular target: T8, OR10C1 (Homo sapiens) (UniProt Q96KK4)
T8 sequence (whole entry): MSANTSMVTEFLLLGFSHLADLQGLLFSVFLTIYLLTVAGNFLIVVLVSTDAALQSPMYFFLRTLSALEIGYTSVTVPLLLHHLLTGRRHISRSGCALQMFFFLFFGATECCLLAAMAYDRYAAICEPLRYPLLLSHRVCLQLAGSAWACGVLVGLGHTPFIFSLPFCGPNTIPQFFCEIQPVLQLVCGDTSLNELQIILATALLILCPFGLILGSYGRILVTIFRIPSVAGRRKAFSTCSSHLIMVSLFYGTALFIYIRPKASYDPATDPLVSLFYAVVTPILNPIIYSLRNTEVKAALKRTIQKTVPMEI
In short: as §1

[9] = molecular target: T9, OR10D3 (Homo sapiens) (UniProt Q8NH80)
T9 sequence (whole entry): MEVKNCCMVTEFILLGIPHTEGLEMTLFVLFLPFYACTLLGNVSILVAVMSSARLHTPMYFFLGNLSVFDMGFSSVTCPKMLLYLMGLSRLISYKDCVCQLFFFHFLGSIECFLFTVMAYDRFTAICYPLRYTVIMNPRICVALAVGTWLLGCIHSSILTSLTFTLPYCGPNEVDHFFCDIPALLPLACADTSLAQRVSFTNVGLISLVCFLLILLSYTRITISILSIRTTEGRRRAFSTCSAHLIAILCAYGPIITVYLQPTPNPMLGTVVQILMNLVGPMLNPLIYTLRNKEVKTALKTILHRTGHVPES
In short: as §1

Measured: odorant receptor agonist call;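 further: active if original authors judged signal statistically different from baseline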

CC1=C(O)C(=O)OC1C (centres undefined)
inactive: all assays above
